From ChEMBL document CHEMBL1156988, “Synthesis and antibacterial studies of binaphthyl-based tripeptoids. Part 1” (2010)

Experiments:
Enterococcus faecium [1] = assay: Antibacterial activity against vancomycin-resistant Enterococcus faecium 820 after overnight incubation; conditions: Enterococcus faecium, 820; read-out: MIC
Enterococcus faecium [2] = assay: Antibacterial activity against vancomycin-resistant Enterococcus faecium 987 after overnight incubation; conditions: Enterococcus faecium, 987; read-out: MIC
Enterococcus faecium [3] = assay: Antibacterial activity against vancomycin-resistant Enterococcus faecium 449 after overnight incubation; conditions: Enterococcus faecium, 449; read-out: MIC
Staphylococcus aureus = assay: Antibacterial activity against Staphylococcus aureus 6538P after overnight incubation; assay type: functional; conditions: Staphylococcus aureus, 6538P; read-out: MIC
Method in brief: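 Strains were grown in Luria Broth. Overnight stationary-phase cultures were diluted 1:1000 into fresh medium with twofold compound dilutions, highest typically 128 µg/ml, in 96-well plates. Incubated overnight at 37 °C. MIC recorded as the […].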

Enterococcus faecium [4] = assay: Antibacterial activity against vancomycin-resistant Enterococcus faecium 243 after overnight incubation; conditions: Enterococcus faecium, 243; read-out: MIC

Row | SMILES | MIC (Enterococcus faecium [1]) | MIC (Enterococcus faecium [2]) | MIC (Enterococcus faecium [3]) | MIC (Staphylococcus aureus) | MIC (Enterococcus faecium [4])
1 | C=CCOc1ccc2ccccc2c1-c1c(OCC(=O)N[C@H](CCCCN)C(=O)N[C@H](CCCNC(=N)N)C(=O)N[C@@H](CC=C)C(=O)OCc2ccccc2)ccc2ccccc12.Cl.Cl | 31.3 µg/mL | 31.3 µg/mL | 31.3 µg/mL | 1.95 µg/mL | 31.3 µg/mL
2 | C=CCOc1ccc2ccccc2c1-c1c(OCC(=O)N[C@H](CCCNC(=N)N)C(=O)N[C@H](CCCNC(=N)N)C(=O)N[C@@H](CC=C)C(=O)OCc2ccccc2)ccc2ccccc12.Cl.Cl | 125 µg/mL | > 125 µg/mL | 125 µg/mL | 31.3 µg/mL | > 125 µg/mL
3 | C=CCOc1ccc2ccccc2c1-c1c(OCC(=O)N[C@H](CCCCN)C(=O)N[C@H](CCCCN)C(=O)N[C@@H](CC=C)C(=O)OCc2ccccc2)ccc2ccccc12.Cl.Cl | 62.5 µg/mL | 125 µg/mL | 62.5 µg/mL | 3.9 µg/mL | 125 µg/mL
4 | C=CCOc1ccc2ccccc2c1-c1c(OCC(=O)NCC(=O)N[C@H](CCCNC(=N)N)C(=O)N[C@@H](CC=C)C(=O)OCc2ccccc2)ccc2ccccc12.Cl | 125 µg/mL | > 125 µg/mL | 125 µg/mL | 15.6 µg/mL | > 125 µg/mL
5 | C=CCOc1ccc2ccccc2c1-c1c(OCC(=O)N[C@H](C)C(=O)N[C@H](CCCNC(=N)N)C(=O)N[C@@H](CC=C)C(=O)OCc2ccccc2)ccc2ccccc12.Cl | 62.5 µg/mL | 62.5 µg/mL | 62.5 µg/mL | 5.2 µg/mL | 62.5 µg/mL
6 | C=CCOc1ccc2ccccc2c1-c1c(OCC(=O)N[C@H](CC=C)C(=O)N[C@H](CCCNC(=N)N)C(=O)N[C@@H](CC=C)C(=O)OCc2ccccc2)ccc2ccccc12.Cl | 62.5 µg/mL | 125 µg/mL | 125 µg/mL | 15.6 µg/mL | 125 µg/mL
7 | C=CCOc1ccc2ccccc2c1-c1c(OCC(=O)N[C@H](CC(C)C)C(=O)N[C@H](CCCNC(=N)N)C(=O)N[C@@H](CC=C)C(=O)OCc2ccccc2)ccc2ccccc12.Cl | 31.3 µg/mL | 62.5 µg/mL | 31.3 µg/mL | 3.9 µg/mL | 62.5 µg/mL
8 | C=CCOc1ccc2ccccc2c1-c1c(OCC(=O)N[C@H](Cc2ccccc2)C(=O)N[C@H](CCCNC(=N)N)C(=O)N[C@@H](CC=C)C(=O)OCc2ccccc2)ccc2ccccc12.Cl | 31.3 µg/mL | > 125 µg/mL | 62.5 µg/mL | 26.1 µg/mL | > 125 µg/mL
9 | C=CCOc1ccc2ccccc2c1-c1c(OCC(=O)N[C@H](CCCC)C(=O)N[C@H](CCCNC(=N)N)C(=O)N[C@@H](CC=C)C(=O)OCc2ccccc2)ccc2ccccc12.Cl | 62.5 µg/mL | 125 µg/mL | 83 µg/mL | 52.1 µg/mL | 125 µg/mL
10 | C=CCOc1ccc2ccccc2c1-c1c(OCC(=O)N[C@H](CCCCN)C(=O)N[C@H](CCCNC(=N)N)C(=O)N[C@H](CC=C)C(=O)OCc2ccccc2)ccc2ccccc12.Cl.Cl | 62.5 µg/mL | 125 µg/mL | 104 µg/mL | 15.6 µg/mL | 125 µg/mL
11 | C=CCOc1ccc2ccccc2c1-c1c(OCC(=O)N[C@H](CCCCN)C(=O)N[C@H](CCCNC(=N)N)C(=O)N[C@@H](CC(C)C)C(=O)OCc2ccccc2)ccc2ccccc12.Cl.Cl | 31.3 µg/mL | 31.3 µg/mL | 31.3 µg/mL | 1.95 µg/mL | 31.3 µg/mL
12 | C=CCOc1ccc2ccccc2c1-c1c(OCC(=O)N[C@H](CC(C)C)C(=O)N[C@H](CCCNC(=N)N)C(=O)N[C@@H](C)C(=O)OCc2ccccc2)ccc2ccccc12.Cl | 62.5 µg/mL | 62.5 µg/mL | 62.5 µg/mL | 5.2 µg/mL | 62.5 µg/mL
13 | C=CCOc1ccc2ccccc2c1-c1c(OCC(=O)N[C@H](CCCCN)C(=O)N[C@H](CCCNC(=N)N)C(=O)N[C@@H](C)C(=O)OCc2ccccc2)ccc2ccccc12.Cl.Cl | 125 µg/mL | 125 µg/mL | 125 µg/mL | 7.8 µg/mL | 125 µg/mL
14 | C=CCOc1ccc2ccccc2c1-c1c(OCC(=O)N[C@H](CCCCN)C(=O)N[C@H](CCCNC(=N)N)C(=O)NCC(=O)OCc2ccccc2)ccc2ccccc12.Cl.Cl | 125 µg/mL | 125 µg/mL | 62.5 µg/mL | 3.9 µg/mL | 125 µg/mL
